Reference: ChEMBL document CHEMBL1123290, “Synthesis, antimalarial activity, and quantitative structure-activity relationships of tebuquine and a series of related 5-[(7-chloro-4-quinolinyl)amino]-3-[(alkylamino)methyl] [1,1'-biphenyl]-2-ols and N omega-oxides” (1986)

Assays:
Format in all cases: functional
Plasmodium berghei [1] = test: Change in mean survival time for control (average 6.2 days) versus treated mice (Mus musculus) 72 hrs after 5 mg/kg subcutaneous dose
Plasmodium berghei [2] = test: Change in mean survival time for control (average 6.2 days) versus treated mice (Mus musculus) 72 hrs after 640 mg/kg subcutaneous dose
Plasmodium berghei [3] = test: Change in mean survival time for control (average of 6.2 days) versus treated mice (Mus musculus) 72 hrs after 80 mg/kg subcutaneous dose
Plasmodium berghei [4] = test: Change in mean survival time for control (average 6.2 days) versus treated mice (Mus musculus) 72 hrs after 10 mg/kg subcutaneous dose
Plasmodium berghei [5] = test: Change in mean survival time for control (average 6.2 days) versus treated mice (Mus musculus) 72 hrs after 160 mg/kg subcutaneous dose
Plasmodium berghei [6] = test: Change in mean survival time for control (average 6.2 days) versus treated mice (Mus musculus) 72 hrs after […] subcutaneous dose
Plasmodium berghei [7] = test: Change in mean survival time for control (average 6.2 days) versus treated mice (Mus musculus) 72 hrs after 20 mg/kg subcutaneous dose
Plasmodium berghei [8] = test: Change in mean survival time for control (average 6.2 days) versus treated mice (Mus musculus) 72 hrs after 320 mg/kg subcutaneous dose
Plasmodium berghei [9] = test: Difference in mean survival time in mice (Mus musculus) (control = 6.2 days) after single 40mg/kg subcutaneous dose 72hr post infection
Plasmodium berghei [10] = test: Antimalarial activity as 60-day survivors in Plasmodium berghei infected mice (Mus musculus) after single 160mg/kg subcutaneous dose 72 hr post infection
Summary of the method: (§1)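 Mice were infected with a normal drug-sensitive Plasmodium berghei strain. At 72 h postinfection each received one subcutaneous dose of compound dissolved or suspended in peanut oil, in five-mouse groups per dose. The read-out was the number of mice alive at 60 days postinfection, which were scored as cured.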

Plasmodium berghei [11] = test: Antimalarial activity as 60-day survivors in infected mice (Mus musculus) after single 320mg/kg subcutaneous dose 72 hr post infection; summary of the method: as §1
Mus musculus [12] = test: Antimalarial activity, administered as a single subcutaneous dose of 640 mg/kg, 72 hrs post infection measured as number of mice (Mus musculus) surviving at 60 days post infection; summary of the method: as §1
Mus musculus [13] = test: Delta MST, difference in mean survival time of the control mice (an average of 6.2 days) from the mean survival time of the treated mice after a single sc dose of 1.25 mg/kg, 72-h postinfection; settings: route subcutaneous
Mus musculus [14] = test: Antimalarial activity, administered as a single subcutaneous dose of 80 mg/kg, 72 hrs post infection measured as number of mice (Mus musculus) surviving at 60 days post infection; summary of the method: as §1
Plasmodium berghei [15] = test: Antimalarial activity in primary screen
Plasmodium berghei [16] = test: Change in mean survival time for control (average 6.2 days) versus treated mice (Mus musculus) 72 hrs after […] subcutaneous dose
Mus musculus [17] = test: Antimalarial activity of compound administered as a single subcutaneous dose of 10mg/kg, 72 hrs post infection measured as number of mice (Mus musculus) surviving at 60 days post infection; summary of the method: as §1
Mus musculus [18] = test: Compound was evaluated for parenteral antimalarial activity against Plasmodium berghei in mice (Mus musculus) after single dose (40 mg/kg subcutaneous); no of mice (Mus musculus) surviving at 60 days post infection, 3 cured; summary of the method: as §1
Mus musculus [19] = test: Antimalarial activity of compound administered as a single subcutaneous dose of 20 mg/kg, 72 hrs post infection measured as number of mice (Mus musculus) surviving at 60 days post infection; summary of the method: as §1
Mus musculus [20] = test: Antimalarial activity of compound administered as a single subcutaneous dose of 320 mg/kg, 72 hrs post infection measured as number of mice (Mus musculus) surviving at 60 days post infection; summary of the method: as §1
Mus musculus [21] = test: Antimalarial activity of compound administered as a single subcutaneous dose of 80mg/kg, 72-h postinfection measured as number of mice (Mus musculus) surviving at 60 days postinfection; summary of the method: as §1
Mus musculus [22] = test: Antimalarial activity of compound administered as a single subcutaneous dose of 160mg/kg, 72-h postinfection measured as number of mice (Mus musculus) surviving at 60 days postinfection; summary of the method: as §1
Mus musculus [23] = test: Antimalarial activity of compound administered as a single subcutaneous dose of 40 mg/kg, 72-h postinfection measured as number of mice (Mus musculus) surviving at 60 days postinfection; summary of the method: as §1

## Oc1c(CNC2CCCCC2)cc(Nc2ccnc3cc(Cl)ccc23)cc1-c1ccc(Cl)cc1
Plasmodium berghei [1]
  Delta MST: 1.5 days
Plasmodium berghei [2]
  Delta MST: 17.6 days
Plasmodium berghei [3]
  Delta MST: 23.6 days
Plasmodium berghei [4]
  Delta MST: 4.1 days
Plasmodium berghei [5]
  Delta MST: 20.6 days
Plasmodium berghei [6]
  Delta MST: 0.5 days
Plasmodium berghei [7]
  Delta MST: 12.9 days
Plasmodium berghei [8]
  Delta MST: -0.4 days
Plasmodium berghei [9]
  Delta MST: 17.9 days
Plasmodium berghei [10]
  No. of mice cured: 4
Plasmodium berghei [11]
  No. of mice cured: 4
Mus musculus [12]
  No. of mice cured: 4
Mus musculus [13]
  Delta MST: 0.7 days
Mus musculus [14]
  No. of mice cured: 3

## CCN(CC)Cc1cc(Nc2ccnc3cc(Cl)ccc23)cc(-c2cccc(C(F)(F)F)c2)c1O
Plasmodium berghei [15]
  ED30: 16.3 mg/kg
Plasmodium berghei [1]
  Delta MST: 13.5 days
Plasmodium berghei [2]
  Delta MST: 17.9 days
Plasmodium berghei [3]
  Delta MST: 28.2 days
Plasmodium berghei [16]
  Delta MST: 0.5 days
Plasmodium berghei [4]
  Delta MST: 15.2 days
Plasmodium berghei [5]
  Delta MST: 21.9 days
Plasmodium berghei [6]
  Delta MST: 9.7 days
Plasmodium berghei [7]
  Delta MST: 23.7 days
Plasmodium berghei [8]
  Delta MST: 21.9 days
Plasmodium berghei [9]
  Delta MST: 31.4 days
Mus musculus [17]
  No. of mice cured: 1
Plasmodium berghei [10]
  No. of mice cured: 4
Plasmodium berghei [11]
  No. of mice cured: 3
Mus musculus [12]
  No. of mice cured: 3
Mus musculus [18]
  No. of mice cured: 3
Mus musculus [14]
  No. of mice cured: 2

## CC(C)CNCc1cc(Nc2ccnc3cc(Cl)ccc23)cc(-c2ccc(Cl)cc2)c1O
Plasmodium berghei [1]
  Delta MST: 5.2 days
Plasmodium berghei [2]
  Delta MST: 13.4 days
Plasmodium berghei [16]
  Delta MST: 0.8 days
Plasmodium berghei [4]
  Delta MST: 14.8 days
Plasmodium berghei [5]
  Delta MST: 4.9 days
Plasmodium berghei [6]
  Delta MST: 2 days
Plasmodium berghei [7]
  Delta MST: 19.6 days
Plasmodium berghei [8]
  Delta MST: 11.3 days
Mus musculus [19]
  No. of mice cured: 2
Mus musculus [20]
  No. of mice cured: 2
Mus musculus [21]
  No. of mice cured: 5
Mus musculus [22]
  No. of mice cured: 2
Mus musculus [23]
  No. of mice cured: 5
